From ChEMBL document CHEMBL1121917, “Structure--activity relationships in a broad-spectrum anthelmintic series. Acid chloride phenylhydrazones. 1. Aryl substitutions and chloride variations” (1981)

Tests used:
Ovis aries [1] = experiment: Percent reduction in Trichostrongylus eggs per gram, after treatment with 200 mg/kg dose of compound in sheep perorally; assay type: functional, Egg; settings: route oral
Ovis aries [2] = experiment: Percent reduction in Trichuris eggs per gram, after treatment with 150 mg/kg dose of compound in sheep perorally; assay type: functional, Egg; settings: route oral
Canis familiaris [3] = organism: Canis familiaris; experiment: Percent reduction in Trichuris eggs per gram, after treatment with 200 mg/dog dose of compound in a single treatment; assay type: functional, Canis lupus familiaris, Egg
Canis familiaris [4] = organism: Canis familiaris; experiment: Percent reduction in Toxascaris eggs per gram, after treatment with 200 mg/dog dose of compound in a single treatment; assay type: functional, Canis lupus familiaris, Egg
In short: (§1)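 Dogs naturally infected with Toxascaris leonina were experimentally infected with mixed Ancylostoma caninum and Uncinaria stenocephala larvae. Finely ground compound was given orally in gelatin capsules. Three egg count determinations were made before and three after treatment in each experiment.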

Ovis aries [5] = experiment: Percent reduction in Oesophagostomum eggs per gram, after treatment with 200 mg/kg dose of compound in sheep perorally; assay type: functional, Egg; settings: route oral
In short: (§2)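 Naturally parasitized lambs were dosed orally at the stated mg/kg. Dosing was either as a suspension of finely ground compound by stomach tube, or as ground compound weighed into gelatin capsules and given by balling gun. Activity was scored by the clinical test method: the decrease in posttreatment helminth eggs per gram.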

Ovis aries [6] = experiment: Percent reduction in Strongyloides eggs per gram, after treatment with 100 mg/kg dose of compound in sheep perorally; assay type: functional, Egg; settings: route oral
In short: (§3)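 Naturally parasitized lambs, dosed orally either with a suspension by stomach tube or with finely ground compound in gelatin capsules by balling gun. Activity was scored by the clinical test method, meaning a significant fall in helminth egg counts after treatment.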

Ovis aries [7] = experiment: Percent reduction in Haemonchus eggs per gram, after treatment with 200 mg/kg dose of compound in sheep perorally; assay type: functional, Egg; settings: route oral; in short: as §2
Ovis aries [8] = experiment: Percent reduction in Trichostrongylus eggs per gram, after treatment with 100 mg/kg dose of compound in sheep perorally; assay type: functional, Egg; settings: route oral
In short: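 Lambs naturally parasitized with helminths. Finely ground compound was given orally, either as an aqueous suspension by stomach tube or weighed into gelatin capsules given by balling gun. Activity was assessed by the clinical test method: the reduction in helminth egg counts after treatment.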

Canis familiaris [9] = organism: Canis familiaris; experiment: Percent reduction in Ancylostoma eggs per gram, after treatment with 275 mg/dog dose of compound in a single treatment; assay type: functional, Canis lupus familiaris, Egg
In short: (§4)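 Dogs naturally infected with Toxascaris leonina were experimentally infected with mixed Ancylostoma caninum and Uncinaria stenocephala larvae. Finely ground compound was given orally in gelatin capsules. Fecal egg counts were taken three times before and three times after treatment, and activity was taken as the fall in egg counts.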

Ovis aries [10] = experiment: Percent reduction in Cooperia eggs per gram, after treatment with 100 mg/kg dose of compound in sheep perorally; assay type: functional, Egg; settings: route oral
In short: (§5)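 Naturally parasitized lambs received compound orally, either as the aqueous suspension by stomach tube or as finely ground powder in gelatin capsules by balling gun. Activity was judged by the clinical test method, as a significant decrease in posttreatment helminth egg counts.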

Ovis aries [11] = experiment: Percent reduction in Trichuris eggs per gram, after treatment with 300 mg/kg dose of compound in sheep perorally; assay type: functional, Egg; settings: route oral
Ovis aries [12] = experiment: Percent reduction in Nematodirus eggs per gram, after treatment with 300 mg/kg dose of compound in sheep perorally; assay type: functional, Egg; settings: route oral; in short: as §2
Ovis aries [13] = experiment: Percent reduction in Oesophagostomum eggs per gram, after treatment with 150 mg/kg dose of compound in sheep perorally; assay type: functional, Egg; settings: route oral; in short: as §2
Canis familiaris [14] = organism: Canis familiaris; experiment: Percent reduction in Uncinaria eggs per gram, after treatment with 275 mg/dog dose of compound in a single treatment; assay type: functional, Canis lupus familiaris, Egg
Ovis aries [15] = experiment: Percent reduction in Trichuris eggs per gram, after treatment with 400 mg/kg dose of compound in sheep perorally; assay type: functional, Egg; settings: route oral
Ovis aries [16] = experiment: Percent reduction in Strongyloides eggs per gram, after treatment with 400 mg/kg dose of compound in sheep perorally; assay type: functional, Egg; settings: route oral; in short: as §3
Ovis aries [17] = experiment: Percent reduction in Moniezia eggs per gram, after treatment with 150 mg/kg dose of compound in sheep perorally; assay type: functional, Egg; settings: route oral; in short: as §2
Ovis aries [18] = experiment: Percent reduction in Ostertagia eggs per gram, after treatment with 300 mg/kg dose of compound in sheep perorally; assay type: functional, Egg; settings: route oral; in short: as §3
Ovis aries [19] = experiment: Percent reduction in Haemonchus eggs per gram, after treatment with 300 mg/kg dose of compound in sheep perorally; assay type: functional, Egg; settings: route oral; in short: as §2
Canis familiaris [20] = organism: Canis familiaris; experiment: Percent reduction in Ancylostoma eggs per gram, after treatment with 250 mg/dog dose of compound in a single treatment; assay type: functional, Canis lupus familiaris, Egg; in short: as §4
Ovis aries [21] = experiment: Percent reduction in Nematodirus eggs per gram, after treatment with 100 mg/kg dose of compound in sheep perorally; assay type: functional, Egg; settings: route oral; in short: as §2
Ovis aries [22] = experiment: Percent reduction in Strongyloides eggs per gram, after treatment with 300 mg/kg dose of compound in sheep perorally; assay type: functional, Egg; settings: route oral; in short: as §3
Ovis aries [23] = experiment: Percent reduction in Strongyloides eggs per gram, after treatment with 200 mg/kg dose of compound in sheep perorally; assay type: functional, Egg; settings: route oral; in short: as §3
Mus musculus [24] = organism: Mus musculus; experiment: Percent clearance of Nematospiroides dubius from mouse oral treatment of 0.25 mg/mouse/day of compound; assay type: functional
In short: (§6)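 Mice naturally carrying Syphacia obvelata were experimentally infected with Nematospiroides dubius and Hymenolepis nana, then grouped after a 2-week prepatency. Finely ground compound was suspended in aqueous 0.10% carboxymethylcellulose, 0.04% polysorbate 80 and 0.0042% polyparaben, and 0.1 mL was given orally by cannula once daily for 4 days to five mice. Necropsy followed 2 days later, scoring presence or absence of each parasite. Control clearance was subtracted from the treated clearance.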

Canis familiaris [25] = organism: Canis familiaris; experiment: Percent reduction in Uncinaria eggs per gram, after treatment with 200 mg/dog dose of compound in a single treatment; assay type: functional, Canis lupus familiaris, Egg; in short: as §1
Ovis aries [26] = experiment: Percent reduction in Ostertagia eggs per gram, after treatment with 400 mg/kg dose of compound in sheep perorally; assay type: functional, Egg; settings: route oral; in short: as §3
Canis familiaris [27] = organism: Canis familiaris; experiment: Percent reduction in Ancylostoma eggs per gram, after treatment with 200 mg/dog dose of compound in a single treatment; assay type: functional, Canis lupus familiaris, Egg; in short: as §4
Ovis aries [28] = experiment: Percent reduction in Oesophagostomum eggs per gram, after treatment with 300 mg/kg dose of compound in sheep perorally; assay type: functional, Egg; settings: route oral; in short: as §2
Ovis aries [29] = experiment: Percent reduction in Ostertagia eggs per gram, after treatment with 100 mg/kg dose of compound in sheep perorally; assay type: functional, Egg; settings: route oral; in short: as §2
Ovis aries [30] = experiment: Percent reduction in Haemonchus eggs per gram, after treatment with 400 mg/kg dose of compound in sheep perorally; assay type: functional, Egg; settings: route oral; in short: as §2
Ovis aries [31] = experiment: Percent reduction in Trichostrongylus eggs per gram, after treatment with 400 mg/kg dose of compound in sheep perorally; assay type: functional, Egg; settings: route oral
Ovis aries [32] = experiment: Percent reduction in Nematodirus eggs per gram, after treatment with 150 mg/kg dose of compound in sheep perorally; assay type: functional, Egg; settings: route oral; in short: as §2
Ovis aries [33] = experiment: Percent reduction in Ostertagia eggs per gram, after treatment with 200 mg/kg dose of compound in sheep perorally; assay type: functional, Egg; settings: route oral; in short: as §3
Ovis aries [34] = experiment: Percent reduction in Haemonchus eggs per gram, after treatment with 150 mg/kg dose of compound in sheep perorally; assay type: functional, Egg; settings: route oral; in short: as §5
Ovis aries [35] = experiment: Percent reduction in Haemonchus eggs per gram, after treatment with 100 mg/kg dose of compound in sheep perorally; assay type: functional, Egg; settings: route oral; in short: as §5
Mus musculus [36] = organism: Mus musculus; experiment: Percent clearance of Syphacaia obvelata from mouse after oral treatment of 0.25 mg/mouse/day of compound; assay type: functional; in short: as §6
Ovis aries [37] = experiment: Percent reduction in Trichuris eggs per gram, after treatment with 200 mg/kg dose of compound in sheep perorally; assay type: functional, Egg; settings: route oral
Ovis aries [38] = experiment: Percent reduction in Ostertagia eggs per gram, after treatment with 150 mg/kg dose of compound in sheep perorally; assay type: functional, Egg; settings: route oral; in short: as §2
Ovis aries [39] = experiment: Percent reduction in Trichostrongylus eggs per gram, after treatment with 150 mg/kg dose of compound in sheep perorally; assay type: functional, Egg; settings: route oral
Ovis aries [40] = experiment: Percent reduction in Nematodirus eggs per gram, after treatment with 400 mg/kg dose of compound in sheep perorally; assay type: functional, Egg; settings: route oral; in short: as §2
Ovis aries [41] = experiment: Percent reduction in Trichuris eggs per gram, after treatment with 100 mg/kg dose of compound in sheep perorally; assay type: functional, Egg; settings: route oral
Ovis aries [42] = experiment: Percent reduction in Strongyloides eggs per gram, after treatment with 150 mg/kg dose of compound in sheep perorally; assay type: functional, Egg; settings: route oral; in short: as §3
Ovis aries [43] = experiment: Percent reduction in Oesophagostomum eggs per gram, after treatment with 100 mg/kg dose of compound in sheep perorally; assay type: functional, Egg; settings: route oral; in short: as §2
Canis familiaris [44] = organism: Canis familiaris; experiment: Percent reduction in Uncinaria eggs per gram, after treatment with 250 mg/dog dose of compound in a single treatment; assay type: functional, Canis lupus familiaris, Egg
Ovis aries [45] = experiment: Percent reduction in Nematodirus eggs per gram, after treatment with 200 mg/kg dose of compound in sheep perorally; assay type: functional, Egg; settings: route oral; in short: as §2
Ovis aries [46] = experiment: Percent reduction in Trichostrongylus eggs per gram, after treatment with 300 mg/kg dose of compound in sheep perorally; assay type: functional, Egg; settings: route oral

Cc1ccc(/C(Cl)=N/Nc2ccccc2)cc1
Reduction (Ovis aries [1]): 100%
Reduction (Ovis aries [2]): 25%
Reduction (Canis familiaris [3]): 100%
Reduction (Canis familiaris [4]): 100%
Reduction (Ovis aries [5]): 100%
Reduction (Ovis aries [6]): 99%
Reduction (Ovis aries [7]): 100%
Reduction (Ovis aries [8]): 73%
Reduction (Canis familiaris [9]): 100%
Reduction (Ovis aries [10]): 100%
Reduction (Ovis aries [11]): 0%
Reduction (Ovis aries [12]): 100%
Reduction (Ovis aries [13]): 79%
Reduction (Canis familiaris [14]): 99.8%
Reduction (Ovis aries [15]): 0%
Reduction (Ovis aries [16]): 100%
Reduction (Ovis aries [17]): 100%
Reduction (Ovis aries [18]): 100%
Reduction (Ovis aries [19]): 100%
Reduction (Canis familiaris [20]): 100%
Reduction (Ovis aries [21]): 100%
Reduction (Ovis aries [22]): 100%
Reduction (Ovis aries [23]): 37%
Parasite_Clearance (Mus musculus [24]): 20%
Reduction (Canis familiaris [25]): 100%
Reduction (Ovis aries [26]): 100%
Reduction (Canis familiaris [27]): 100%
Reduction (Ovis aries [28]): 100%
Reduction (Ovis aries [29]): 96%
Reduction (Ovis aries [30]): 100%
Reduction (Ovis aries [31]): 100%
Reduction (Ovis aries [32]): 100%
Reduction (Ovis aries [33]): 100%
Reduction (Ovis aries [34]): 100%
Reduction (Ovis aries [35]): 84%
Parasite_Clearance (Mus musculus [36]): 100%
Reduction (Ovis aries [37]): 0%
Reduction (Ovis aries [38]): 100%
Reduction (Ovis aries [39]): 98%
Reduction (Ovis aries [40]): 100%
Reduction (Ovis aries [41]): 29%
Reduction (Ovis aries [42]): 100%
Reduction (Ovis aries [43]): 100%
Reduction (Canis familiaris [44]): 100%
Reduction (Ovis aries [45]): 100%
Reduction (Ovis aries [46]): 100%
